Laboratory results reported in PubChem BioAssay AID1040 (The Scripps Research Institute Molecular Screening Center, 2008).
In all, about 200,000 compounds went through this assay and about 2,000 (1%) were called active. For the sample, actives were picked, then their nearest neighbours and some compounds at random. A number with no mark means an inactive call.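 The calls were made as follows: active = inhibition above the campaign mean inhibition of all tested compounds plus 3 SD (cut at about 20% in these data); inactive = the rest.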

Biological target: Neuropeptide Y receptor type 1 (Homo sapiens) (UniProt P25929)
Sequence (P25929 whole entry, looked up): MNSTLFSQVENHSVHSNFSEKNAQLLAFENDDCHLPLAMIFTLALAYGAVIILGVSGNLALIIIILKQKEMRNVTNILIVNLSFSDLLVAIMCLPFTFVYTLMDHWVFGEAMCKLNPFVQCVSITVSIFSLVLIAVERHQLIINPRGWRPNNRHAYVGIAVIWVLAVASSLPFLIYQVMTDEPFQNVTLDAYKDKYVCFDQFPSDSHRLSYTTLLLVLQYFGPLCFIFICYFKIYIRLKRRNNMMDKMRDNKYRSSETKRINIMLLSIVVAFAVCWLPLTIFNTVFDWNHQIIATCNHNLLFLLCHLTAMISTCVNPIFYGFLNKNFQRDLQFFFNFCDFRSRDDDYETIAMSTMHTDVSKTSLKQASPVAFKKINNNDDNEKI
Assay: NPY-Y1 receptor antagonists, primary screen, cell-based (AID 1040);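 also: 0% = DMSO wells given NPY plus isoproterenol and 100% = isoproterenol alone without NPY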
Settings: HEK293-CNG Y1 cells, membrane potential fluorescence; at 3.6 µM; hits give high values
Outline: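 System: HEK293 cells with Y1 receptor plus CNG channel / Probe or stimulus: NPY 25 nM then isoproterenol 1 µM plus Ro 20-1724 25 µM / Compound: one concentration, 3.6 µM, in 0.4% DMSO / Schedule: compound incubation 1 h at room temperature, readout 45 min post-stimulation / Measured by: membrane potential fluorescence / Read-out: % inhibition of NPY effect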

| Compound | inhibition |
| --- | --- |
| CCOC(=O)c1c(N)n(CCN2CCOCC2)c2nc3ccccc3nc12 | -2.58% |
| CCOC(=O)c1c(N)n(Cc2ccccc2)c2nc3ccccc3nc12 | 26.8% (active) |
| N#Cc1ccc(Cn2cc(C(=O)c3ccco3)c3ccccc32)cc1 | 21.4% (active) |
| N=c1ccccn1Cc1ccccc1 | -3.41% |
| NC(=O)Cn1cc(C(=O)c2ccccc2F)c2ccccc21 | 4.87% |
| COc1ccc(C(=O)C2CCCN(Cc3ccc(C)s3)C2)cc1OC (stereo not given) | -3.61% |
| O=C(CN1CCCC1=O)NCCc1ccccc1 | -2.4% |
| CCc1nnc(NS(=O)(=O)c2ccc(N=Cc3c(O)n(-c4ccccc4)c(=O)[nH]c3=O)cc2)s1 | 12.6% |
| CC(C)Oc1cccc(C(=O)C2CCCN(C3CCOCC3)C2)c1 (stereo not given) | 1.82% |
| COc1cc(Cn2c(N)c(C(=O)NCc3ccco3)c3nc4ccccc4nc32)cc(OC)c1OC | -7.12% |
